The test system of test [1] is L1210. The test is described as follows: Compound was evaluated in vitro for its inhibitory activity against L1210 leukemia cell line using Coulter counter assay. The conditions noted are these: Mus musculus. It counts as functional. The method in brief:
(§1)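 Log-phase murine L1210 or cisplatin-resistant L1210/DDP cells, drug in ethanol, ethanol/DMSO or DMF (final solvent ≤1.0%) with vehicle-only controls. Exposure was continuous for 48 h, or 2 h followed by 46 h growth. Cells were counted on a Coulter counter. ID50 (μM) was read from the percentage growth versus dose curve; single determinations, ranges, or mean ± range of 2–4.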

Test [2] has as its system P388. The test is described as follows: Mean survival time of treated animals compared with those of control animals expressed as percentage. T/C was determined against murine leukemia P388 implanted mouse at the dose of 140 umol/kg. It counts as functional. Put shortly: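 BDF1 mice (six per group) inoculated ip with 10^6 P388 leukemia cells on day 0; Pt compounds given ip on days 1, 5 and 9 in 1% Tween-20/saline (1:9), five doses over a 16-fold range including the maximum tolerated dose. Untreated/vehicle negative controls; 5-fluorouracil (50 mg/kg) positive control. Animals observed 30–60 days; %T/C = mean survival time treated vs control.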

Test [3] concerns HT-29. As to the kind of experiment: Compound was evaluated in vitro for its inhibitory activity againstHT-29 and BE human colon carcinoma cell line using MTT assay. It counts as functional, cell-based. The method in brief:
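HT-29 and BE colon cells were pre-grown 12 h in EMEM with 1% glutamine and 15% FCS, then exposed to drug or vehicle for 2 days. Cells were released with pronase and growth was read by MTT tetrazolium reduction. ID50 (μM) was taken from the percentage growth versus dose curve.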
(Tetrazolium assays rely on reduction of a dye to a coloured formazan, in cell work by metabolically active cells.)

Test [4] concerns HT-29. The test is described as follows: Compound was evaluated in vitro for its inhibitory activity againstHT-29 and BE human colon carcinoma cell line using Coulter counter assay. The class given is functional, cell-based. The method in brief:
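HT-29 and BE human colon cells were grown 12 h in EMEM with 1% glutamine and 15% fetal calf serum. Drug or solvent was added (final solvent ≤1.0%) for a further 2 days. Cells were released with pronase and Coulter counted. ID50 (μM) was taken from the percentage growth versus dose curve, with vehicle controls.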

The subject of test [5] is L1210. The test is described as follows: Compound was evaluated in vitro for its inhibitory activity against L1210/DDP leukemia cell line using MTT assay. The class given is functional, cell-based. The conditions noted are these: Mus musculus. The method in brief:
(§2)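 L1210 or L1210/DDP cells were dosed as for counting (48 h continuous, or 2-h pulse then 46 h), with vehicle controls. Growth was read by mitochondrial reduction of tetrazolium (MTT), modified Mosmann method. ID50 (μM) was taken from the percentage growth versus dose curve; single determinations, ranges, or mean ± range of 2–4.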

Test [6] deals with L1210. As to the kind of experiment: Compound was evaluated in vitro for its inhibitory activity against L1210/DDP leukemia cell line using Coulter counter assay. It counts as functional, cell-based. The conditions noted are these: Mus musculus. The method in brief: as §1
Test [7] relates to L1210. As to the kind of experiment: Compound was evaluated in vitro for its inhibitory activity against L1210 leukemia cell line using […]. The class given is functional, cell-based. The conditions noted are these: Mus musculus. The method in brief: as §2
The subject of test [8] is P388/DDP. As to the kind of experiment: Mean survival time of treated animals compared with those of control animals expressed as percentage T/C was determined against murine leukemia P388/DDP (cisplatin resistant) implanted mouse at the dose of 113 umol/kg. The class given is functional. The method in brief: (§3)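 Groups of six BDF1 mice were injected ip on day 0 with 10^6 P388, 5 × 10^6 P388/DDP or 10^5 L1210 cells. Pt compounds in 1% Tween-20/saline (1:9) were given ip on days 1, 5 and 9 at five doses spanning a 16-fold range. Controls were untreated or vehicle-only. Mice were observed 30–60 days; %T/C is treated versus control mean survival time.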

The test system of test [9] is L1210. As to the kind of experiment: Mean survival time of treated animals compared with those of control animals expressed as percentage T/C was determined against murine leukemia L1210 implanted mouse at the dose of 113 umol/kg. It counts as functional. The method in brief:
as §3

The test system of test [10] is P388. As to the kind of experiment: Mean survival time of treated animals compared with those of control animals was determined against murine leukemia P388 implanted mouse at the dose of 113 umol/kg. It counts as functional. The method in brief: as §3
Test [11] concerns P388/DDP. The test is described as follows: Mean survival time of treated animals compared with those of control animals expressed as percentage T/C was determined against murine leukemia P388/DDP (cisplatin resistant) implanted mouse at the dose of 20 umol/kg. It counts as functional. The method in brief: as §3
Test [12] deals with P388. The test is described as follows: Mean survival time of treated animals compared with those of control animals expressed as percentage. T/C was determined against murine leukemia P388 implanted mouse at the dose of 20 umol/kg. It counts as functional. Put shortly: as §3

The values that follow come from ChEMBL document CHEMBL1126252, “cis-bis(pyridine)platinum(II) organoamides with unexpected growth inhibition properties and antitumor activity” (1992).

For `Fc1cc(F)c(F)c(NCCNc2c(F)c(F)cc(F)c2F)c1F`, the IC50 in the test on L1210 [1] (read-out: ID50 (the source's name)) was 37 µM. For the same compound, the T/C – broadly, the result in the treated group divided by that in the control group, in per cent – in the test with P388 [2] amounted to 108%.

In the case of “1-[2-(1-pyridiniumyl)-1,3-di(2,3,5,6-tetrafluorophenyl)tetrahydro-1H-2-imidazolyl]pyridinium (platinumcomplex)”, the ID50 is 1.1 µM in the test on HT-29 [3]; 1 µM with HT-29 [4]; 1.4 µM in the test on L1210 [5]; 1 µM in the test on L1210 [6]; 1.6 µM with L1210 [7]; 1.2 µM in the test with L1210 [1]. In addition, the T/C with P388/DDP [8] stood at 115%; with L1210 [9], 172%; in the test on P388 [10], 206%.

In the case of CISPLATIN, the ID50 with HT-29 [4] was determined as 0.7 µM; in the test on L1210 [5], 20.3 µM; with L1210 [6] it was 6.7 µM; in the test on L1210 [7] it was 1.1 µM; in the test with L1210 [1], 0.6 µM. The T/C with P388/DDP [11] is 122%; in the test on P388 [12] it was 248%.
